Assay results published in ChEMBL document CHEMBL1926614, “Substituted thiazoles V. synthesis and antitumor activity of novel thiazolo[2,3-b]quinazoline and pyrido[4,3-d]thiazolo[3,2-a]pyrimidine analogues” (2012).
Activity calls are given as the source filed them. The rule behind the calls is not given here.

Columns and labels:
Format in all cases: functional
[1] = Cytotoxicity against human CNS cancer cells after 48 hrs by coulter counting; details: Cancer cell lines
Outline: (§1)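 NCI 60-cell-line panel covering nine tumour subpanels, tested over a 5-log dose range. Compounds were dissolved in DMSO and diluted in phosphate-buffered saline to a final DMSO below 1%. Wells held 6 × 10⁴ cells/ml and were run in duplicate. Controls contained PBS and DMSO at matching dilutions. Incubation was at 37 °C in humidified 5% CO₂. GI₅₀, TGI and LC₅₀ were reported.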

[2] = Cytotoxicity against human melanoma cells after 48 hrs by coulter counting; details: Melanoma cell; outline: as §1
[3] = Cytotoxicity against human renal cancer cells after 48 hrs by coulter counting; details: Cancer cell lines; outline: as §1
[4] = Cytotoxicity against human prostate cancer cells after 48 hrs by coulter counting; details: Cancer cell lines; outline: as §1
NSCLC = test: Cytotoxicity against human NSCLC cells after 48 hrs by coulter counting; outline: as §1
HCT-15 = test: Growth inhibition of human HCT15 cells at 10 uM after 48 hrs by coulter counting
Outline: (§2)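 Single-dose primary screen across the full NCI 60-cell-line panel. Stocks were made in DMSO and diluted in PBS to a final DMSO below 1%. Cultures at 6 × 10⁴ cells/ml were run in duplicate wells alongside PBS/DMSO vehicle controls at 37 °C in humidified 5% CO₂. Data were expressed as percent growth of treated cells.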

UACC-257 = test: Growth inhibition of human UACC257 cells at 10 uM after 48 hrs by coulter counting; details: UACC-257, 48 h, read-out: GI
Outline: (§3)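 Single-dose screen in the NCI 60 human tumor cell line panel (nine subpanels). Compounds dissolved in DMSO and diluted in phosphate buffered saline, keeping final DMSO below 1%. Added in duplicate wells to cells at 6 × 10⁴ cells/ml. Controls held PBS and DMSO at matching dilutions. Incubated at 37 °C, humidified, 5% CO₂. Reported as percent growth of treated cells.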

UACC-62 = test: Growth inhibition of human UACC62 cells at 10 uM after 48 hrs by coulter counting; details: UACC-62, 48 h, read-out: GI; outline: as §3
CCRF-CEM = test: Growth inhibition of human CCRF-CEM cells at 10 uM after 48 hrs by coulter counting; details: read-out: GI; outline: as §2
HL-60(TB) = test: Growth inhibition of human HL-60(TB) cells at 10 uM after 48 hrs by coulter counting; details: HL-60, 48 h, read-out: GI
Outline: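 Test compound was dissolved in DMSO and diluted in phosphate-buffered saline to a final DMSO level below 1%. Dilutions were plated in duplicate with cell culture at 6 × 10⁴ cells/ml. Vehicle controls held PBS and DMSO at matching dilutions. Incubation was at 37 °C, humidified, under 5% CO₂. Data were reported as percent growth of treated cells.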

K562 = test: Growth inhibition of human K562 cells at 10 uM after 48 hrs by coulter counting; outline: as §2
MOLT-4 = test: Growth inhibition of human MOLT4 cells at 10 uM after 48 hrs by coulter counting; details: MOLT-4, 48 h, read-out: GI; outline: as §2
RPMI-8226 = test: Growth inhibition of human RPMI8226 cells at 10 uM after 48 hrs by coulter counting; outline: as §2
A549 = test: Growth inhibition of human A549 cells at 10 uM after 48 hrs by coulter counting; details: A549, 48 h, read-out: GI; outline: as §2
HOP-62 = test: Growth inhibition of human HOP62 cells at 10 uM after 48 hrs by coulter counting; outline: as §2
NCI-H23 = test: Growth inhibition of human NCI-H23 cells at 10 uM after 48 hrs by coulter counting; details: NCI-H23, 48 h, read-out: GI; outline: as §2
HT-29 = test: Growth inhibition of human HT-29 cells at 10 uM after 48 hrs by coulter counting; outline: as §2
KM12 = test: Growth inhibition of human KM12 cells at 10 uM after 48 hrs by coulter counting; outline: as §2
SF-268 = test: Growth inhibition of human SF268 cells at 10 uM after 48 hrs by coulter counting; details: SF-268, 48 h, read-out: GI; outline: as §2
SF-295 = test: Growth inhibition of human SF295 cells at 10 uM after 48 hrs by coulter counting; details: SF-295, 48 h, read-out: GI; outline: as §2
SNB-19 = test: Growth inhibition of human SNB19 cells at 10 uM after 48 hrs by coulter counting; details: SNB-19, 48 h, read-out: GI; outline: as §2
SNB-75 = test: Growth inhibition of human SNB75 cells at 10 uM after 48 hrs by coulter counting; details: SNB-75, 48 h, read-out: GI; outline: as §2
LOX IMVI = test: Growth inhibition of human LOXIMVI cells at 10 uM after 48 hrs by coulter counting; outline: as §2
M14 = test: Growth inhibition of human M14 cells at 10 uM after 48 hrs by coulter counting; details: M14, 48 h, read-out: GI; outline: as §2
SK-MEL-2 = test: Growth inhibition of human SK-MEL-2 cells at 10 uM after 48 hrs by coulter counting; details: SK-MEL-2, 48 h, read-out: GI; outline: as §2
ACHN = test: Growth inhibition of human ACHN cells at 10 uM after 48 hrs by coulter counting; details: read-out: GI; outline: as §2
CAKI-1 = test: Growth inhibition of human Caki1 cells at 10 uM after 48 hrs by coulter counting; details: CAKI-1, 48 h, read-out: GI; outline: as §2
UO-31 = test: Growth inhibition of human UO31 cells at 10 uM after 48 hrs by coulter counting; outline: as §3
DU-145 = test: Growth inhibition of human DU145 cells at 10 uM after 48 hrs by coulter counting; outline: as §2
MCF7 = test: Growth inhibition of human MCF7 cells at 10 uM after 48 hrs by coulter counting; details: MCF7, 48 h, read-out: GI; outline: as §2
BT-549 = test: Growth inhibition of human BT549 cells at 10 uM after 48 hrs by coulter counting; details: BT-549, 48 h, read-out: GI; outline: as §2
T47D = test: Growth inhibition of human T47D cells at 10 uM after 48 hrs by coulter counting; details: read-out: GI; outline: as §3
OVCAR-3 = test: Growth inhibition of human OVCAR3 cells at 10 uM after 48 hrs by coulter counting; outline: as §2
OVCAR-8 = test: Growth inhibition of human OVCAR8 cells at 10 uM after 48 hrs by coulter counting; outline: as §2
SN12C = test: Growth inhibition of human SN12C cells at 10 uM after 48 hrs by coulter counting; details: read-out: GI; outline: as §2
TK-10 = test: Growth inhibition of human TK10 cells at 10 uM after 48 hrs by coulter counting; details: TK-10, 48 h, read-out: GI; outline: as §3
[5] = Cytotoxicity against human colon cancer cells after 48 hrs by coulter counting; details: Cancer cell lines; outline: as §1
[6] = read-out: LC50 (the source's name)

## CCN1CC2=C(N=C3SC=CN3C2c2ccc(OC)cc2)/C(=C/c2ccc(OC)cc2)C1 (centres undefined)
[1]
  GI50: 4.7 µM
  LC50: 68.2 µM
  TGI: 9.4 µM
[2]
  GI50: 3.5 µM
  TGI: 10.9 µM
[2]; [6]
  CC50: 55 µM
[3]
  GI50: 2.3 µM
  LC50 (concentration giving 50% net cell kill): 24.9 µM
  TGI: 6 µM
[4]
  GI50: 2.8 µM
  LC50 (concentration killing 50% of cells): 68.1 µM
  TGI: 43.9 µM
NSCLC
  GI50: 2.5 µM
  TGI: 18.3 µM
NSCLC; [6]
  CC50: 64.9 µM
HCT-15
  growth inhibition (GI): Active
UACC-257
  inhibition of growth at 10 µM: 44.8%
UACC-62
  inhibition of growth at 10 µM: 49.3%
CCRF-CEM
  inhibition of growth at 10 µM: 97.3%
HL-60(TB)
  inhibition of growth at 10 µM: 84%
K562
  growth inhibition (GI): Active
MOLT-4
  inhibition of growth at 10 µM: 90.4%
RPMI-8226
  growth inhibition (GI): Active
A549
  inhibition of growth at 10 µM: 66.3%
HOP-62
  growth inhibition (GI): Active
NCI-H23
  inhibition of growth at 10 µM: 54.8%
HT-29
  growth inhibition (GI): Active
KM12
  growth inhibition (GI): Active
SF-268
  inhibition of growth at 10 µM: 85.5%
SF-295
  inhibition of growth at 10 µM: 71.8%
SNB-19
  inhibition of growth at 10 µM: 68.3%
SNB-75
  inhibition of growth at 10 µM: 22.3%
LOX IMVI
  growth inhibition (GI): Active
M14
  inhibition of growth at 10 µM: 97.5%
SK-MEL-2
  inhibition of growth at 10 µM: > 10%
ACHN
  inhibition of growth at 10 µM: 83%
CAKI-1
  inhibition of growth at 10 µM: 78.3%
UO-31
  growth inhibition (GI): Active
DU-145
  growth inhibition (GI): Active
MCF7
  inhibition of growth at 10 µM: 74.3%
BT-549
  inhibition of growth at 10 µM: 55.2%
T47D
  inhibition of growth at 10 µM: 24.4%
OVCAR-3
  growth inhibition (GI): Active
OVCAR-8
  growth inhibition (GI): Active
SN12C
  inhibition of growth at 10 µM: 96.9%
TK-10
  inhibition of growth at 10 µM: 70%
[5]
  GI50: 1.7 µM
  LC50 (concentration giving 50% net cell kill): 6.7 µM
  TGI: 3.4 µM
